Values after ≈ are worked out from the molar mass of the structure shown.
Experiments:
Plasmodium falciparum [1] = test: Anti-plasmodial activity against chloroquine-sensitive Plasmodium falciparum NF54 by [3H]-hypoxanthine incorporation assay; type: functional
Method in brief: (§1)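 P. falciparum asexual blood-stage growth inhibition by [3H]hypoxanthine incorporation; chloroquine and artesunate run as reference drugs in every experiment; IC50 given as mean of ≥2 independent experiments.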

Plasmodium falciparum [2] = test: Anti-plasmodial activity against multidrug resistant Plasmodium falciparum K1 by [3H]-hypoxanthine incorporation assay; type: functional; method in brief: as §1
CHO = test: Cytotoxicity against CHO cells after by MTT assay; type: cell-based; conditions: Cricetulus griseus
[3] = Selectivity index, ratio of IC50 for CHO cells to IC50 for chloroquine-sensitive Plasmodium falciparum NF54; type: toxicity; conditions: hamster, read-out: Ratio IC50
Method in brief: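 Selectivity index = IC50 CHO / IC50 PfNF54.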

[4] = Kinetic solubility of the compound in FaSSIF at pH 6.5 after 2 hrs by shake flask method; type: physicochemical; conditions: read-out: Kinetic_solubility
[5] = Metabolic stability in Balb/c mouse liver microsomes assessed as compound remaining at 1 uM in presence of NADPH after 30 mins by LC-MS/MS analysis; type: ADME, microsome; conditions: read-out: Stability
Method in brief: (§2)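 Mouse and human liver microsomes; % compound remaining after 30 min.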

Plasmodium falciparum [6] = test: Anti-plasmodial activity against chloroquine-sensitive Plasmodium falciparum NF54 late 4/5 stage gametocytes assessed as reduction in ATP levels after 24 hrs by BacTiter-Glo reagent based bioluminescence assay; type: functional; conditions: NF54, 24 h
Plasmodium falciparum [7] = test: Ratio of IC50 for chloroquine-sensitive Plasmodium falciparum NF54 early 2/3 stage gametocytes to IC50 for chloroquine-sensitive Plasmodium falciparum NF54 late 4/5 stage gametocytes; type: functional
Method in brief: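 Early (stage II/III) and late (stage IV/V) gametocytes tested in parallel luciferase reporter assays; stage preference = EG IC50/LG IC50.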

Huh-7 = test: Cytotoxicity against human HuH7 cells at 1 to 10 uM after 48 hrs by Alamarblue assay; type: cell-based; conditions: huh-7, 48 h
[8] = Metabolic stability in human liver microsomes assessed as compound remaining at 1 uM in presence of NADPH after 30 mins by LC-MS/MS analysis; type: ADME, microsome; conditions: read-out: Stability; method in brief: as §2

SMILES	IC50 (Plasmodium falciparum [1]) [nM]	IC50 (Plasmodium falciparum [2]) [nM]	IC50 (CHO) [µM]	selectivity ratio [3]	further results
N#Cc1c(-c2ccc(C(F)(F)F)cc2)cc(N2CC(O)C2)n2c1nc1ccccc12	21300				
CCNCCNc1cc(-c2ccc([S+](C)[O-])cc2)c(C#N)c2nc3ccccc3n12 (stereo unspecified)	3810				
CCNCCNc1cc(-c2ccc(S(C)(=O)=O)cc2)c(C#N)c2nc3ccccc3n12	310	330	204	658	solubility kinetic at 2 h [4]: 40 µM (≈ 17.3 µg/mL); remaining at 0.5 h, 1 µM [5]: 86%
N#Cc1c(-c2ccc(C(F)(F)F)cc2)cc(NCCN2CCC(O)CC2)n2c1nc1ccccc12	1100				solubility kinetic at 2 h [4]: < 5 µM
CNC1CCN(c2cc(-c3ccc(C(F)(F)F)cc3)c(C#N)c3nc4ccccc4n23)CC1	840	900	6.31	8	
CCNCCNc1cc(C(F)(F)F)c(C#N)c2nc3ccccc3n12	2930				
CCNCCNc1cc(-c2ccc(C(=O)OC)cc2)c(C#N)c2nc3ccccc3n12	1560				IC50 (Plasmodium falciparum [6]): 1680 nM; Ratio IC50 (Plasmodium falciparum [7]): 1.4; Activity (Huh-7): Non-Toxic
CCN(CC)CCCC(C)Nc1cc(C(F)(F)F)c(C#N)c2nc3ccccc3n12 (stereo unspecified)	4130				
N#Cc1c(-c2ccc(C(F)(F)F)cc2)cc(NC2CCNCC2)n2c1nc1cc(Cl)cc(Cl)c12	260		5.9	22.3	
CCNCCNc1cc(-c2ccc(C#N)cc2)c(C#N)c2nc3ccccc3n12	170	200	3.9	23	IC50 (Plasmodium falciparum [6]): 2660 nM; Ratio IC50 (Plasmodium falciparum [7]): 1.3; Activity (Huh-7): Non-Toxic
CC[C@H]1CN2CCc3cc(OC)c(OC)cc3[C@@H]2C[C@@H]1C[C@H]1NCCc2cc(OC)c(OC)cc21 [EMETINE]			0.095		
CN1CCN(c2cc(-c3ccc(C(F)(F)F)cc3)c(C#N)c3nc4ccccc4n23)CC1	7260	460			
CCNCCNc1cc(-c2ccc(C(F)(F)F)cc2)c(C#N)c2nc3cccc(Br)c3n12	150	240	1.55	2	
N#Cc1c(-c2ccc(C(F)(F)F)cc2)cc(N2CCC(N)CC2)n2c1nc1ccccc12	950	700	15.8	17	solubility kinetic at 2 h [4]: < 5 µM; remaining at 0.5 h, 1 µM [5]: 92%; remaining at 0.5 h, 1 µM [8]: 91%
N#Cc1c(-c2ccc(C(F)(F)F)cc2)cc(N2CCC(N)CC2)n2c1nc1cc(Cl)cc(Cl)c12	180	210	2.98	7.3	
CCNCCNc1cc(-c2cccc(C(F)(F)F)c2)c(C#N)c2nc3ccccc3n12	210	340	5.92	28	IC50 (Plasmodium falciparum [6]): 490 nM; Ratio IC50 (Plasmodium falciparum [7]): 1.6; Activity (Huh-7): Non-Toxic
N#Cc1c(-c2ccc(C(F)(F)F)cc2)cc(NC2CCS(=O)(=O)CC2)n2c1nc1ccccc12	7810				
CC1(O)CCC(Nc2cc(-c3ccc(C(F)(F)F)cc3)c(C#N)c3nc4ccccc4n23)CC1 (stereo unspecified)	6450				
CC(=O)N1CCC(Nc2cc(-c3ccc(C(F)(F)F)cc3)c(C#N)c3nc4ccccc4n23)CC1	4420				
N#Cc1c(-c2ccc(C(F)(F)F)cc2)cc(N2CCC(O)CC2)n2c1nc1ccccc12	> 24000				
CS(=O)(=O)NCCNc1cc(-c2ccc(C(F)(F)F)cc2)c(C#N)c2nc3ccccc3n12	9100				
CCNCCNc1cc(-c2ccc(SC)cc2)c(C#N)c2nc3ccccc3n12	3900				
N#Cc1c(-c2ccc(C(F)(F)F)cc2)cc(NCC2CCOCC2)n2c1nc1ccccc12	> 10000				
CNC1CCCN(c2cc(-c3ccc(C(F)(F)F)cc3)c(C#N)c3nc4ccccc4n23)C1 (stereo unspecified)	1380				

SMILES	IC50 (Plasmodium falciparum [1]) [nM]	IC50 (Plasmodium falciparum [2]) [nM]	IC50 (CHO) [µM]	selectivity ratio [3]	further results
CCNCCNc1cc(-c2ccc(C(F)(F)F)cc2)c(C#N)c2nc3cnccc3n12	270	840	3.14	6	
Cc1c(-c2ccc(C(F)(F)F)cc2)c(C#N)c2nc3ccccc3n2c1NCCN1CCC(O)C1 (stereo unspecified)	550	470	25	45	solubility kinetic at 2 h [4]: < 5 µM
CS(=O)(=O)N1CCC(Nc2cc(-c3ccc(C(F)(F)F)cc3)c(C#N)c3nc4ccccc4n23)CC1	5020				
N#Cc1c(-c2ccc(C(F)(F)F)cc2)cc(N2CCNCC2)n2c1nc1ccccc12	3000	440			
CS(=O)(=O)N1CCN(CCNc2cc(-c3ccc(C(F)(F)F)cc3)c(C#N)c3nc4ccccc4n23)CC1	> 10000				
CCNCCNc1cc(-c2ccc(C(F)(F)F)cc2)c(C#N)c2nc3cc(Br)ccc3n12	380		1.8	5	
CCNCCNc1cc(-c2ccccc2)c(C#N)c2nc3ccccc3n12	700	1070	18.3	26	IC50 (Plasmodium falciparum [6]): 1440 nM; Activity (Huh-7): Non-Toxic
CCNCCNc1c(F)c(-c2ccc(C(F)(F)F)cc2)c(C#N)c2nc3ccccc3n12	5530				solubility kinetic at 2 h [4]: 160 µM (≈ 70.6 µg/mL); remaining at 0.5 h, 1 µM [5]: 35%; remaining at 0.5 h, 1 µM [8]: 39%
CN1CCC(Nc2cc(-c3ccc(C(F)(F)F)cc3)c(C#N)c3nc4cc(Cl)c(Cl)cc4n23)CC1	50	190	4.19	6.1	
N#Cc1c(-c2ccc(C(F)(F)F)cc2)cc(N2CCC(O)C2)n2c1nc1ccccc12 (stereo unspecified)	8480				
CCNCCNc1cc(-c2ccc(C(F)(F)F)cc2)c(C#N)c2nc3ccc(Br)cc3n12	70		4.44	63	
CNC1CCN(c2cc(-c3ccc(C(F)(F)F)cc3)c(C#N)c3nc4ccccc4n23)C1 (stereo unspecified)	1140				
CC(=O)NCCNc1cc(-c2ccc(C(F)(F)F)cc2)c(C#N)c2nc3ccccc3n12	16400				
CC(C)(O)C1CCC(Nc2cc(-c3ccc(C(F)(F)F)cc3)c(C#N)c3nc4ccccc4n23)CC1 (stereo unspecified)	4960				
N#Cc1c(-c2ccc(C(F)(F)F)cc2)cc(N2CCC(=O)CC2)n2c1nc1ccccc12	> 10000				
CN1CCC(Oc2cc(-c3ccc(C(F)(F)F)cc3)c(C#N)c3nc4ccccc4n23)CC1	700	960	4.07	6	
N#Cc1c(-c2ccc(C(F)(F)F)cc2)cc(NCC2CCS(=O)(=O)CC2)n2c1nc1ccccc12	> 10000				
CCNCCNc1cc(-c2ccccc2F)c(C#N)c2nc3ccccc3n12	890	1000	24.4	27	
Cc1ncc2n1-c1ccc(Cl)cc1C(c1ccccc1F)=NC2 [MIDAZOLAM]					remaining at 0.5 h, 1 µM [5]: 1.3%; remaining at 0.5 h, 1 µM [8]: 0.1%
CCNCCNc1cc(-c2ccc(C(F)(F)F)cc2)c(C#N)c2nc3ncccc3n12	140	130	4.1	5	solubility kinetic at 2 h [4]: 10 µM (≈ 4.24 µg/mL)
CS(=O)(=O)c1ccc(-c2cnc(N)c(-c3ccc(C(F)(F)F)nc3)c2)cc1 [MMV-048]					remaining at 0.5 h, 1 µM [5]: 94%; remaining at 0.5 h, 1 µM [8]: 93%
N#Cc1c(-c2ccc(C(F)(F)F)cc2)cc(NC2CCC(O)CC2)n2c1nc1ccccc12 (stereo unspecified)	> 10000				
N#Cc1c(-c2ccc(C(F)(F)F)cc2)cc(NCCN2CCCC2=O)n2c1nc1ccccc12	5990				

Reference: ChEMBL document CHEMBL3994624, “Antimalarial Pyrido[1,2-a]benzimidazoles: Lead Optimization, Parasite Life Cycle Stage Profile, Mechanistic Evaluation, Killing Kinetics, and in Vivo Oral Efficacy in a Mouse Model” (J Med Chem, 2017)
